The results in this text go back to ChEMBL document CHEMBL3612031, “Incorporation of a Michael acceptor enhances the antitumor activity of triterpenoic acids” (Eur J Med Chem, 2015).

Active and inactive are the calls of the source. The calls are words filed in the database; no cut-off is given here.

What all share (type): functional, cell-based
For experiment [1], the system named is HT-29. The experiment is described as follows: Cytotoxicity against human HT-29 cells assessed as cell survival after 96 hrs by SRB assay. Particulars: for EC50: HT-29, 96 h. The procedure, abridged: (§1)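 Monolayers kept in RPMI 1640 with 10 % heat-inactivated FBS and penicillin/streptomycin, 37 °C, 5 % CO2. Exponentially growing cells seeded day 0 at densities avoiding confluence. After 24 h, serial dilutions 0-100 µM for 96 h, DMSO or DMF ≤0.5 % final. Fixed with 10 % TCA at 4 °C, stained 0.4 % SRB ~20 min, washed with 1 % acetic acid, dye dissolved in 10 mM Tris base, A570 read. Survival taken relative to untreated controls. EC50 fitted by two-parameter Hill equation, mean of three independent experiments each run in triplicate.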

The nature of experiment [2]: (§2) Cytotoxicity against human 518A2 cells assessed as cell survival after 96 hrs by SRB assay. The note with it: 518A2, 96 h. Summed up: as §1
Experiment [3] deals with 8505C. Description: Cytotoxicity against human 8505C cells assessed as cell survival after 96 hrs by SRB assay. Summed up: as §1
Background: In SRB staining, fixed cells bind dye roughly in proportion to their protein.

Experiment [4] deals with A549. Description: Cytotoxicity against human A549 cells assessed as cell survival after 96 hrs by SRB assay. The note with it: for EC50: A549, 96 h. The procedure, abridged:
as §1

The subject of experiment [5] is MCF7. The experiment is described as follows: Cytotoxicity against human MCF7 cells assessed as cell survival after 96 hrs by SRB assay. The note with it: for EC50: MCF7, 96 h. Summed up:
as §1

Experiment [6] deals with 518A2. The description is as §2. The procedure, abridged:
as §1

In experiment [7] the test system is MCF7. Description: Cytotoxicity against human MCF7 cells assessed as inhibition of cell proliferation after 3 days by radioactive thymidine incorporation assay. Particulars: MCF7, 72 h. A general note: Uptake of a labelled nucleoside into DNA is a usual measure of proliferation.

The term EC50 denotes the concentration that produces a half-maximal response. For the molecule `COC(=O)[C@@]1(C)CC[C@]2(C)CC[C@]3(C)C(=CC(=O)[C@@H]4[C@@]5(C)CCC(=O)C(C)(C)[C@@H]5CC[C@]43C)[C@@H]2C1`, the EC50 in experiment [1] is 26.7 µM; in experiment [2], more than 30 µM; in experiment [3], 20.5 µM; in experiment [4], 26.1 µM; in experiment [5], 16.7 µM.
In the case of `COC(=O)[C@]12CCC(C)(C)C[C@H]1C1=CC[C@@H]3[C@@]4(C)CC[C@H](O)C(C)(C)[C@@H]4CC[C@@]3(C)[C@]1(C)CC2` [METHYL OLEANOLATE], the EC50 in experiment [1], in experiment [2] and in experiment [5] was more than 30 µM each time.
Consider `COC(=O)[C@]12CCC(C)(C)C[C@H]1C1=CC(=O)[C@@H]3[C@@]4(C)CC[C@H](O)C(C)(C)[C@@H]4CC[C@@]3(C)[C@]1(C)CC2`, for which the results for the EC50 in experiment [1], in experiment [2] and in experiment [5] were 27.6 µM, more than 30 µM and 28.7 µM, respectively.
Regarding `COC(=O)[C@]12CC[C@@H](C)[C@H](C)[C@H]1C1=CC(=O)[C@@H]3[C@@]4(C)CC(Br)(Br)C(=O)C(C)(C)[C@@H]4CC[C@@]3(C)[C@]1(C)CC2`, the result in experiment [1], in experiment [6], in experiment [3], in experiment [4] and in experiment [5] was Active.
On to `C=C1C[C@]2(C)[C@H]3C(=O)C=C4[C@@H]5[C@@H](C)[C@H](C)CC[C@]5(C(=O)OC)CC[C@@]4(C)[C@]3(C)CC[C@H]2C(C)(C)C1=O`, for which the concentration for a half-maximal effect (EC50) was 3.16 µM in experiment [1]; 1.51 µM in experiment [2]; 1.62 µM in experiment [3]; 1.57 µM in experiment [4]; 4.68 µM in experiment [5].
For the molecule `CC1(C)[C@@H](O)CC[C@]2(C)[C@H]3C(=O)C=C4[C@@H]5C[C@@](C)(C(=O)O)CC[C@]5(C)CC[C@@]4(C)[C@]3(C)CC[C@@H]12` [ENOXOLONE], the half-maximal effective concentration (EC50) was 80.1 µM in experiment [1]; 83.9 µM in experiment [2]; 86.5 µM in experiment [3]; 82.8 µM in experiment [4]; 84.7 µM in experiment [5].
Regarding `C[C@H]1[C@H](C)CC[C@]2(C(=O)O)CC[C@]3(C)C(=CC[C@@H]4[C@@]5(C)CC[C@H](O)C(C)(C)[C@@H]5CC[C@]43C)[C@H]12` [URSOLIC ACID], the half-maximal effective concentration (EC50) in experiment [1] came to 10.6 µM; in experiment [2] it was 14.7 µM; in experiment [3], 13.5 µM; in experiment [4] it was 15.5 µM; in experiment [5] it was 12.7 µM.
Take `COC(=O)[C@@]1(C)CC[C@]2(C)CC[C@]3(C)C(=CC(=O)[C@@H]4[C@@]5(C)CC[C@H](O)C(C)(C)[C@@H]5CC[C@]43C)[C@@H]2C1`: the EC50 in experiment [1], in experiment [2], in experiment [3], in experiment [4] and in experiment [5] was more than 30 µM throughout.
As for `COC(=O)[C@]12CC[C@@H](C)[C@H](C)[C@H]1C1=CC[C@@H]3[C@@]4(C)CC(Br)(Br)C(=O)C(C)(C)[C@@H]4CC[C@@]3(C)[C@]1(C)CC2`, the outcome in experiment [1], in experiment [6], in experiment [3], in experiment [4] and in experiment [5] was Active.
As to `C=C1C[C@]2(C)[C@H]3C(=O)C=C4[C@@H]5C[C@@](C)(C(=O)OC)CC[C@]5(C)CC[C@@]4(C)[C@]3(C)CC[C@H]2C(C)(C)C1=O`, the EC50 in experiment [1] was more than 30 µM; in experiment [2], more than 30 µM; in experiment [3] it was more than 30 µM; in experiment [4] it was more than 30 µM; in experiment [5], 0.74 µM.
For `COC(=O)[C@]12CCC(C)(C)C[C@H]1C1=CC(=O)[C@@H]3[C@@]4(C)CC(Br)(Br)C(=O)C(C)(C)[C@@H]4CC[C@@]3(C)[C@]1(C)CC2`, the result in experiment [1], in experiment [6], in experiment [3], in experiment [4] and in experiment [5] was Active.
For `C=C1C[C@]2(C)[C@H]3C(=O)C=C4[C@@H]5CC(C)(C)CC[C@]5(C(=O)OC)CC[C@@]4(C)[C@]3(C)CC[C@H]2C(C)(C)C1=O`, the EC50 in experiment [2] was 16.8 µM; in experiment [3], 15.5 µM; in experiment [4], 17.9 µM.
On to `COC(=O)[C@]12CCC(C)(C)C[C@H]1C1=CC(=O)[C@@H]3[C@@]4(C)CCC(=O)C(C)(C)[C@@H]4CC[C@@]3(C)[C@]1(C)CC2`, for which, in experiment [5], the concentration for a half-maximal effect (EC50) is more than 30 µM.
For the molecule `COC(=O)[C@]12CC[C@@H](C)[C@H](C)[C@H]1C1=CC[C@@H]3[C@@]4(C)C[C@H](C)C(=O)C(C)(C)[C@@H]4CC[C@@]3(C)[C@]1(C)CC2`, the outcome in experiment [1], in experiment [6], in experiment [3], in experiment [4] and in experiment [5] was inactive.
On to `CC1(C)CC[C@]2(C(=O)O)CC[C@]3(C)C(=CC[C@@H]4[C@@]5(C)CC[C@H](O)C(C)(C)[C@@H]5CC[C@]43C)[C@@H]2C1` [OLEANOLIC_ACID], for which the half-maximal effective concentration (EC50) in experiment [1], in experiment [2], in experiment [3], in experiment [4] and in experiment [5] was more than 30 µM throughout.
As to `CC(=O)[C@@H]1CC[C@]2(C(=O)O)CC[C@]3(C)[C@H](CC[C@@H]4[C@@]5(C)CC[C@H](O)C(C)(C)[C@@H]5CC[C@]43C)[C@@H]12` [PLATANIC ACID], the EC50 in experiment [1] amounted to 1.69 µM; in experiment [2], 1.5 µM; in experiment [3], 1.57 µM; in experiment [4], 1.54 µM; in experiment [5] it was 1.55 µM.
As to `COC(=O)[C@]12CC[C@@H](C)[C@H](C)[C@H]1C1=CC[C@@H]3[C@@]4(C)CC[C@H](O)C(C)(C)[C@@H]4CC[C@@]3(C)[C@]1(C)CC2` [METHYL URSOLATE], the EC50 in experiment [1], in experiment [2] and in experiment [5] was more than 30 µM throughout.
With `C=C1C[C@]2(C)[C@H]3CC=C4[C@@H]5[C@@H](C)[C@H](C)CC[C@]5(C(=O)OC)CC[C@@]4(C)[C@]3(C)CC[C@H]2C(C)(C)C1=O`, the 50% effective concentration (EC50) in experiment [1] is 1.35 µM; in experiment [2] it was 2.16 µM; in experiment [3], 6.1 µM; in experiment [4], 2.93 µM; in experiment [5], 4.43 µM.
Taken in the same sequence, the figures for `C=C1C[C@]2(C)[C@H]3CC=C4[C@@H]5CC(C)(C)CC[C@]5(C(=O)OC)CC[C@@]4(C)[C@]3(C)CC[C@H]2C(C)(C)C1=O` were more than 30 µM, more than 30 µM, more than 30 µM, more than 30 µM and more than 30 µM.
As for `C=C1C[C@]2(C)[C@H]3C(=O)C=C4[C@@H]5C[C@@](C)(C(=O)OC)CC[C@]5(C)CC[C@@]4(C)[C@]3(C)CC[C@H]2C(C)(C)[C@H]1O`, the outcome in experiment [1], in experiment [6], in experiment [3], in experiment [4] and in experiment [5] was inactive.
With `COC(=O)[C@]12CC[C@@H](C)[C@H](C)[C@H]1C1=CC(=O)[C@@H]3[C@@]4(C)CC[C@H](O)C(C)(C)[C@@H]4CC[C@@]3(C)[C@]1(C)CC2`, the EC50 in experiment [1], in experiment [2] and in experiment [5] was more than 30 µM in each case.
Turning to `CC1(C)CC[C@]2(C(=O)O)CC[C@]3(C)[C@H](C(=O)C=C4[C@@]5(C)C=C(C#N)C(=O)C(C)(C)[C@@H]5CC[C@]43C)[C@@H]2C1` [BARDOXOLONE], the EC50 in experiment [7] amounted to 0.16 µM.
Regarding `COC(=O)[C@]12CC[C@@H](C)[C@H](C)[C@H]1C1=CC(=O)[C@@H]3[C@@]4(C)CCC(=O)C(C)(C)[C@@H]4CC[C@@]3(C)[C@]1(C)CC2`, the EC50 in experiment [1] is 3.71 µM; in experiment [2] it was 3.71 µM; in experiment [3], 4.32 µM; in experiment [4], 3.83 µM; in experiment [5], 4.24 µM.
